ChEMBL document CHEMBL1765047, “Synthesis and in vivo evaluation of (S)-6-(4-fluorophenoxy)-3-((1-[11C]methylpiperidin-3-yl)methyl)-2-o-tolylquinazolin-4(3H)-one, a potential PET tracer for growth hormone secretagogue receptor (GHSR)” (Bioorg Med Chem, 2011)

Columns and labels:
Hippocampus [1] = test: Drug uptake in CD1 mouse hippocampus at 0.1 mCi, iv after 30 mins by gamma scintillation counting; format: ADME, organism-based; conditions: in vivo, 0.5 h
Summary of the method: (§1)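 Baseline regional brain study in male CD1 mice (23-28 g) injected via tail vein with 0.1 mCi tracer in 0.2 mL saline (~4000 mCi/μmol). Killed at 10, 30, 60 or 90 min; brain regions dissected on ice, weighed and gamma-counted with injectate standards. Reported as %ID/g tissue, mean ± SD, n=3.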

[2] = Drug uptake in CD1 mouse adrenal at 0.1 mCi, iv after 90 mins in presence of (S)-6-(4-Fluorophenoxy)-3-(piperidin-3-ylmethyl)-2-o-tolylquinazolin-4(3H)-one; format: ADME, organism-based, Adrenal gland; conditions: in vivo, 1.5 h
Summary of the method: (§2)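 Blockade arm: male CD1 mice (23-28 g) given 1 mg/kg blocker s.c. in saline/alcohol 9:1, or vehicle alone, 15 min before tail-vein tracer (0.1 mCi in 0.2 mL saline, ~4000 mCi/μmol). Killed by cervical dislocation at 90 min; organs dissected on ice, weighed, gamma-counted against injectate standards; %ID/g tissue, mean ± SD, n=5.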

Hypothalamus [3] = test: Drug uptake in CD1 mouse hypothalamus at 0.1 mCi, iv after 30 mins by gamma scintillation counting; format: ADME, organism-based; conditions: in vivo, 0.5 h; summary of the method: as §1
Brain [4] = test: Drug uptake in CD1 mouse brain at 0.1 mCi, iv after 10 mins by gamma scintillation counting; format: ADME, organism-based; conditions: in vivo; summary of the method: as §1
Hypothalamus [5] = test: Drug uptake in CD1 mouse hypothalamus at 0.1 mCi, iv after 90 mins by gamma scintillation counting; format: ADME, organism-based; conditions: in vivo, 1.5 h; summary of the method: as §1
Blood [6] = test: Drug uptake in CD1 mouse blood at 0.1 mCi, iv after 10 mins by gamma scintillation counting; format: ADME, organism-based; conditions: in vivo
Summary of the method: (§3)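 Baseline whole-body distribution in male CD1 mice (23-28 g). Tracer 0.1 mCi in 0.2 mL saline (~4000 mCi/μmol) into lateral tail vein. Cervical dislocation at 10, 30 or 90 min; organs dissected on ice, weighed, gamma-counted alongside injectate aliquots as standards. Reported as %ID/g tissue, mean ± SD, n=5.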

Cerebellum [7] = test: Drug uptake in CD1 mouse cerebellum at 0.1 mCi, iv after 30 mins by gamma scintillation counting; format: ADME, organism-based; conditions: in vivo, 0.5 h; summary of the method: as §1
Hippocampus [8] = test: Drug uptake in CD1 mouse hippocampus at 0.1 mCi, iv after 90 mins by gamma scintillation counting; format: ADME, organism-based; conditions: in vivo, 1.5 h; summary of the method: as §1
Lung = test: Drug uptake in CD1 mouse lung at 0.1 mCi, iv after 90 mins in presence of (S)-6-(4-Fluorophenoxy)-3-(piperidin-3-ylmethyl)-2-o-tolylquinazolin-4(3H)-one; format: ADME, organism-based; conditions: in vivo, 1.5 h; summary of the method: as §2
Heart [9] = test: Drug uptake in CD1 mouse heart at 0.1 mCi, iv after 30 mins by gamma scintillation counting; format: ADME, organism-based; conditions: in vivo, 0.5 h; summary of the method: as §3
Heart [10] = test: Drug uptake in CD1 mouse heart at 0.1 mCi, iv after 90 mins in presence of (S)-6-(4-Fluorophenoxy)-3-(piperidin-3-ylmethyl)-2-o-tolylquinazolin-4(3H)-one; format: ADME, organism-based; conditions: in vivo, 1.5 h; summary of the method: as §2
Hippocampus [11] = test: Drug uptake in CD1 mouse hippocampus at 0.1 mCi, iv after 60 mins by gamma scintillation counting; format: ADME, organism-based; conditions: in vivo, 1 h; summary of the method: as §1
Cortex [12] = test: Drug uptake in CD1 mouse cortex at 0.1 mCi, iv after 30 mins by gamma scintillation counting; format: ADME, organism-based; conditions: in vivo, 0.5 h; summary of the method: as §1
Blood [13] = test: Drug uptake in CD1 mouse blood at 0.1 mCi, iv after 90 mins in presence of (S)-6-(4-Fluorophenoxy)-3-(piperidin-3-ylmethyl)-2-o-tolylquinazolin-4(3H)-one; format: ADME, organism-based; conditions: in vivo, 1.5 h; summary of the method: as §2
[14] = Drug uptake in CD1 mouse testis at 0.1 mCi, iv after 30 mins by gamma scintillation counting; format: ADME, organism-based; conditions: in vivo, 0.5 h; summary of the method: as §3
Liver = test: Drug uptake in CD1 mouse liver at 0.1 mCi, iv after 90 mins by gamma scintillation counting; format: ADME, organism-based; conditions: in vivo, 1.5 h; summary of the method: as §3
Brain [15] = test: Drug uptake in CD1 mouse brain at 0.1 mCi, iv after 90 mins by gamma scintillation counting; format: ADME, organism-based; conditions: in vivo, 1.5 h; summary of the method: as §1
[16] = Drug uptake in CD1 mouse adrenal at 0.1 mCi, iv after 10 mins by gamma scintillation counting; format: ADME, organism-based, Adrenal gland; conditions: in vivo; summary of the method: as §3
[17] = Drug uptake in CD1 mouse adrenal at 0.1 mCi, iv after 30 mins by gamma scintillation counting; format: ADME, organism-based, Adrenal gland; conditions: in vivo, 0.5 h; summary of the method: as §3
Brain [18] = test: Drug uptake in CD1 mouse brain at 0.1 mCi, iv after 60 mins by gamma scintillation counting; format: ADME, organism-based; conditions: in vivo, 1 h; summary of the method: as §1
Blood [19] = test: Drug uptake in CD1 mouse blood at 0.1 mCi, iv after 30 mins by gamma scintillation counting; format: ADME, organism-based; conditions: in vivo, 0.5 h; summary of the method: as §3
Cortex [20] = test: Drug uptake in CD1 mouse cortex at 0.1 mCi, iv after 10 mins by gamma scintillation counting; format: ADME, organism-based; conditions: in vivo; summary of the method: as §1
Cerebellum [21] = test: Drug uptake in CD1 mouse cerebellum at 0.1 mCi, iv after 10 mins by gamma scintillation counting; format: ADME, organism-based; conditions: in vivo; summary of the method: as §1
Hypothalamus [22] = test: Drug uptake in CD1 mouse hypothalamus at 0.1 mCi, iv after 60 mins by gamma scintillation counting; format: ADME, organism-based; conditions: in vivo, 1 h; summary of the method: as §1
Cortex [23] = test: Drug uptake in CD1 mouse cortex at 0.1 mCi, iv after 90 mins by gamma scintillation counting; format: ADME, organism-based; conditions: in vivo, 1.5 h; summary of the method: as §1

With `Cc1ccccc1-c1nc2ccc(Oc3ccc(F)cc3)cc2c(=O)n1C[C@H]1CCCN([11CH3])C1` the Drug uptake (Hippocampus [1]) was 0.59 % ID/g, the Drug uptake [2] was 10.02 % ID/g and the Drug uptake (Hypothalamus [3]) was 0.58 % ID/g. It also gave a Drug uptake (Brain [4]) of 0.54 % ID/g, a Drug uptake (Hypothalamus [5]) of 0.86 % ID/g and a Drug uptake (Blood [6]) of 2.14 % ID/g. The Drug uptake (Cerebellum [7]) was 0.56 % ID/g, the Drug uptake (Hippocampus [8]) was 0.65 % ID/g and the Drug uptake (Lung) was 16.28 % ID/g. It also gave a Drug uptake (Heart [9]) of 3.91 % ID/g, a Drug uptake (Heart [10]) of 3.74 % ID/g and a Drug uptake (Hippocampus [11]) of 0.71 % ID/g. For the same compound, the Drug uptake (Cortex [12]) was 0.6 % ID/g, the Drug uptake (Blood [13]) was 2.01 % ID/g and the Drug uptake [14] was 1.39 % ID/g. It also gave a Drug uptake (Liver) of 13.46 % ID/g, a Drug uptake (Brain [15]) of 0.54 % ID/g and a Drug uptake [16] of 15.57 % ID/g. It also gave a Drug uptake [17] of 10.77 % ID/g, a Drug uptake (Brain [18]) of 0.62 % ID/g and a Drug uptake (Blood [19]) of 1.87 % ID/g. It also gave a Drug uptake (Cortex [20]) of 0.63 % ID/g, a Drug uptake (Cerebellum [21]) of 0.63 % ID/g and a Drug uptake (Hypothalamus [22]) of 0.74 % ID/g. The Drug uptake (Cortex [23]) was 0.66 % ID/g.
